Data: the RNAGym collection of RNA variant scans (doi:10.1126/science.aae0568)
This sample holds only a part of the variants without activity.

B1: tRNA (parent)
chain: GUUCCGUUGGCGUAAUGGUAACGCGUCUCCCUCCUAAGGAGAAGACUGCGGGUUCGAGUCCCGUACGGAACG

Variants of: B1
Experiment: yeast fitness relative to wild type (ratio to wild type); higher = fitter; tRNA-Arg(CCU), competitive growth, 37 C, YPD
Summary of the method: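 Changes in genotype frequencies gave Darwinian fitness relative to wild type. Frequencies were read by 100-nucleotide paired-end sequencing of gene amplicons before and after pooled Saccharomyces cerevisiae strains, carrying tRNA-Arg(CCU) gene variants at the native locus, were competed in YPD at 37°C for 24 hours in six replicates. A genotype was kept only with ≥ 100 starting reads, and estimates < 0.5 were set to 0.5.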

Variant | yeast fitness
U8C G18A C24A A37G A57G A69G | ≤ 0.5
U8C C31U C49U U54C | ≤ 0.5
U8C G9A G41C A69U | ≤ 0.5
U8C A20U C30G A37G G44A | ≤ 0.5
U8C A14C G50A A57C | ≤ 0.5
U8C C22A U47A | ≤ 0.5
U8A U19G C22U | ≤ 0.5
U8C C22G A37G C60A A70G | ≤ 0.5
U8C A20C G56A C61U | 0.532
U8C G12C G63C | 0.577
U8C G23C U26C C29G A45U | ≤ 0.5
U8A U26A C29A A65C | 0.761
U8A U28A C33A A36U A57G | ≤ 0.5
U8C A20C A21C A36U A45C | ≤ 0.5
U8C G18C C33U | ≤ 0.5
U8C C30A C46G U54A U64A G68A | ≤ 0.5
U8C C30A G48A | 0.731
U8A G44A | 0.644
U8A G44C | 0.788
U8C A21U G39C G50A | ≤ 0.5
U8A G56A G67C | ≤ 0.5

Variant | yeast fitness
U8C A36C G41A G68A A69C | ≤ 0.5
U8C G18A C27G C34A U47A | ≤ 0.5
U8C C30G C49A G67A G68A | ≤ 0.5
U8A U13A A15U C46G A69U | ≤ 0.5
U8C G23A A57C | 0.661
U8C A37G G38C | ≤ 0.5
U8C A40C A65C G68C | ≤ 0.5
U8C A43C C49G A57G | ≤ 0.5
U8C C11U G23A C31U A45C G48A G67A | ≤ 0.5
U8C C11A A43U G48C C60G | ≤ 0.5
U8A U28C U47A | ≤ 0.5
U8C C62U | 0.881
U8C G18C A21C G63A | 0.587
U8C A37G G39C | ≤ 0.5
U8C G17C A42G C61A | ≤ 0.5
U8C A45U | 0.923
U8C G9C A21C C24G U32G G38A | ≤ 0.5
U8C C34U A45C A69C A70C | ≤ 0.5
U8C C31A G41A | ≤ 0.5
U8C C31G G50A | 0.615
U8C C27G C30G C46U C49G | ≤ 0.5

Variant | yeast fitness
U8C G23A C30G | ≤ 0.5
U8C C31G G48A U54C | ≤ 0.5
U8C A15U G25A C34G U54A A65U | 0.541
U8C G9A U13A A15G A37U C46U G68A | ≤ 0.5
U8C C34U C55A C62U | 0.619
U8C G9A G10A G23C C29U A36C C49G A70U | 0.534
U8A U13A C29G A45C G68C A69G | ≤ 0.5
U8C C11A A15C C49U A57G C61U | ≤ 0.5
U8C A14G G23U A65C | ≤ 0.5
U8C C11G A15C A70C | ≤ 0.5
U8C G10A C11G G12C C29G | ≤ 0.5
U8C C24G U26C | ≤ 0.5
U8C G9A A20C | 0.772
U8A U13C | 0.747
U8C A36G A70C | 0.644
U8C A20U A21U U26G C31A A45U | 0.54
U8A U26G C46G | ≤ 0.5
U8C C31U G48C C55A C60G A69G | ≤ 0.5
U8C G12A G25A | 0.734
U8A U47C | 0.723
U8A U47A | 0.619

Variant | yeast fitness
U8A U32C | 0.648
U8C A15U | 0.849
U8C G10A G23C C33U | 0.611
U8A G44C C62U | ≤ 0.5
U8C C24U A45G C46G C55G | ≤ 0.5
U8C A21U C34A A40C | 0.627
U8C G10C | 0.639
U8C C22A C29G G44A U64G | ≤ 0.5
U8C C33G A43C C66A | ≤ 0.5
U8C A20G C27U C30U A42G C60A | 0.711
U8C A15C A20U | 0.544
U8C A65U | 0.957
U8A U26G U35C G63A A70G | ≤ 0.5
U8C A15U G25A C34G U54A | ≤ 0.5
U8A U13A A14C U16C G67A | ≤ 0.5
U8A U19G C24G U32A | ≤ 0.5
U8C C22A C46A A65U | ≤ 0.5
U8C A14C C30G | ≤ 0.5
U8C C31U A43U G48A U53A | ≤ 0.5
U8A U19C A21C G39C | ≤ 0.5
U8C G12A G51A C66A | ≤ 0.5
